Experimental data from PMC6289621 (Biomaterials, 2018).
Read-outs that look alike come from different tables or passages of the source. Values belong to the compound of their own block, whether it stands above or below them.

Experiments:
BC1 dhBMEC microvessels [1] = assay: Solute permeability of BC1 dhBMEC microvessels; type: in vitro ADME, human; conditions: for Permeability on days four and six compared with day two: p > 0.05
[2] = tested on: iPS12, KW01 and AD6 dhBMEC microvessels
HUVEC microvessels = assay: Solute permeability of HUVEC microvessels; type: in vitro ADME, human; conditions: for Permeability differences between day two, four and six: p > 0.05; for Permeability in HUVEC microvessels relative to BC1 dhBMEC microvessels: HUVEC vs BC1 dhBMEC
pial PCV microvessels = conditions: rat, not told; cited from earlier work
p-glycoprotein = conditions: healthy humans, continuous infusion of tariquidar ref 80; cited from earlier work
[3] = target: P-glycoprotein (P-gp) in BC1 dhBMEC microvessels (Homo sapiens, UniProt P08183); assay: Efflux inhibition in BC1 dhBMEC microvessels; type: cell-based
Chain of P-glycoprotein (P-gp) in BC1 dhBMEC microvessels (P08183 whole entry): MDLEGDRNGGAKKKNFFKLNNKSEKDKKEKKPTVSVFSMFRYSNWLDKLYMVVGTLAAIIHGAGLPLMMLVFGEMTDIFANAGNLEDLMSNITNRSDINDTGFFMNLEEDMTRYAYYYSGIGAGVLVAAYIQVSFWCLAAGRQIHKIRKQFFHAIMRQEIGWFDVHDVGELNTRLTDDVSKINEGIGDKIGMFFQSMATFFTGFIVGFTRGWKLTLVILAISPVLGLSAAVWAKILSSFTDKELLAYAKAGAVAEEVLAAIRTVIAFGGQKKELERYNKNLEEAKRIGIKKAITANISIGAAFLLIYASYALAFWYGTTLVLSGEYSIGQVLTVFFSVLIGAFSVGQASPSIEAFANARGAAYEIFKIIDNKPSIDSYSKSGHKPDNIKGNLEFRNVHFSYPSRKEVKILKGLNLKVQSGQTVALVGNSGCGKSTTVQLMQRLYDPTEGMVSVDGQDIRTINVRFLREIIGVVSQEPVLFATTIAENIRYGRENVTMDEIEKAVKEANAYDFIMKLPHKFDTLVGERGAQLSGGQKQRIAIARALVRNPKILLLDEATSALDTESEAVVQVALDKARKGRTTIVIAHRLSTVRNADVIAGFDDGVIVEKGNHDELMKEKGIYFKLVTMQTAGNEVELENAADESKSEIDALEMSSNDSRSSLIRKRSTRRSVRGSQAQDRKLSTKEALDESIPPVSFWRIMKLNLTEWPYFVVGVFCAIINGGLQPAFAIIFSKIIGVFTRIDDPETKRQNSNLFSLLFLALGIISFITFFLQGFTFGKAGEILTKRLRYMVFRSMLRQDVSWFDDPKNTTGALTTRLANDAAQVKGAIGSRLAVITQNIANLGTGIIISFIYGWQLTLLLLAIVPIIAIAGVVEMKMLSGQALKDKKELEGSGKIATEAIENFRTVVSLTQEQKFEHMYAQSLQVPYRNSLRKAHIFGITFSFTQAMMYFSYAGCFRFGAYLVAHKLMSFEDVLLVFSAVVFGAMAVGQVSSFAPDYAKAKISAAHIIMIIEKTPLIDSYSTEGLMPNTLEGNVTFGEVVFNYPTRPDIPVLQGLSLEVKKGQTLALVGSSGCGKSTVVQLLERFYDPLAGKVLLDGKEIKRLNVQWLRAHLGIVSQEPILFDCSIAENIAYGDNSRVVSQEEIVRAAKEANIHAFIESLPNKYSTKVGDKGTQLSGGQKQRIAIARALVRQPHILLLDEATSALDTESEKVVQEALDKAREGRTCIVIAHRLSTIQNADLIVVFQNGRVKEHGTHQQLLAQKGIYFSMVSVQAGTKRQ

[4] = cited from earlier work
[5] = tested on: iPS12, KW01 and AD6 dhBMEC microvessels; assay: Solute permeability of dhBMEC microvessels from other iPSC lines; conditions: day two, p > 0.05 for all comparisons
[6] = Solute permeability of HUVEC microvessels; type: in vitro ADME, human; conditions: human
BC1 dhBMEC microvessels [7] = assay: Cytokine activation: permeability, adhesion molecules and leukocyte adhesion; type: cell-based, human
Procedure, shortened: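 dhBMEC microvessels in collagen I channels, perfused at ~1 dyn cm⁻² with serum-free endothelial media plus 1% platelet-poor serum, with or without 10 ng mL⁻¹ TNFα for 12 h. […] ICAM-1/VCAM-1 by immunostaining; breakdown by phase contrast. Mean ± SEM.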

[8] = 12-hour perfusion of 2 μM tariquidar

Disruptions in paracellular permeability [3, 8]: not observed
Increase in permeability of P-gp substrate Rhodamine 123 [3, 8]: two-fold
Effect on mitochondrial localization of R123 ([3]; tariquidar treated BC1 dhBMEC microvessels): no noticeable effect
Compound: COc1cc2c(cc1OC)CN(CCc1ccc(NC(=O)c3cc(OC)c(OC)cc3NC(=O)c3cnc4ccccc4c3)cc1)CC2 [tariquidar]
Increase of verapamil distribution volume (p-glycoprotein): 2.73 fold
Cytotoxicity (barrier function and microvessel structure) ([3]; 12 hours of tariquidar exposure): did not result in apparent cytotoxicity

Permeability of LY, R123 or 10 kDa dextran after TNFα compared to control (BC1 dhBMEC microvessels [7]; 10 ng mL^−1 TNFα, 12 hours, p > 0.05 for all comparisons): did not alter
Compound: TNFα
Expression of adhesion molecules ICAM-1 and VCAM-1 (BC1 dhBMEC microvessels [7]; 10 ng mL^−1 TNFα, 12 hours, immunocytochemistry): upregulation
Time to macroscopic breakdown of microvessels (BC1 dhBMEC microvessels [7]; microvessels exposed to TNFα with adherent PBMCs): ≤ 24 h

More lines, now with the values behind:

Compound: Lucifer yellow [LY]
Permeability (BC1 dhBMEC microvessels [1]; BC1 dhBMEC microvessels, day two): 2.50 ± 0.46 × 10^−7 cm s^−1
Permeability, average value across all time points (BC1 dhBMEC microvessels [1]; BC1 dhBMEC microvessels, over six days (days two, four, six)): 2.84 ± 0.41 × 10^−7 cm s^−1
Permeability on days four and six compared with day two (BC1 dhBMEC microvessels [1]; BC1 dhBMEC microvessels): did not increase
PLY / PR123 (ratio of LY to R123 permeabilities) (BC1 dhBMEC microvessels [1]; dhBMEC microvessels, untreated): ~ 1.9
Permeability differences between BC1, iPS12, KW01 and AD6 microvessels [2]: no statistically significant differences
Mean permeability over six days (HUVEC microvessels; HUVEC microvessels): 3.90 ± 0.16 × 10^−6 cm s^−1
PLY / PR123 (ratio of LY to R123 permeabilities) (HUVEC microvessels; HUVEC microvessels): ~ 1.3
Permeability differences between day two, four and six (HUVEC microvessels; HUVEC microvessels): no statistically significant differences
Permeability in HUVEC microvessels relative to BC1 dhBMEC microvessels (HUVEC microvessels): more than 10 fold
Permeability in 15 μm pial PCV microvessels (pial PCV microvessels): 1 – 2 × 10^−7

Compound: OC[C@@H](O)[C@@H](O)[C@H](O)[C@H](O)CO [mannitol, d-mannitol]
Solubility limit [4]: around 1.4 M

Compound: COC(=O)c1ccccc1-c1c2ccc(=N)cc-2oc2cc(N)ccc12 [R123, Rhodamine 123]
Permeability on days four and six compared with day two (BC1 dhBMEC microvessels [1]; BC1 dhBMEC microvessels): remained stable
Permeability differences between BC1, iPS12, KW01 and AD6 microvessels [5]: no statistically significant differences
Papp at 20 min, 5 μM [6]: 3 ×10⁻⁶ cm/s
Permeability differences between day two, four and six (HUVEC microvessels; HUVEC microvessels): no statistically significant differences
Permeability in HUVEC microvessels relative to BC1 dhBMEC microvessels (HUVEC microvessels): about 20 fold
